Calls of active or inactive are those of the source.
What was measured:
[1] = biological target: T1, Histone deacetylase-like amidohydrolase (Alcaligenes sp. (strain DSM 11172) (Bordetella sp. (strain FB188))) (UniProt Q70I53); test: Inhibition of Bordetella sp. (strain FB188) N-terminus His-tagged HDAH expressed in Escherichia coli BL21 (DE3) up to 100 uM; conditions: Alcaligenaceae bacterium FB188
T1 sequence (whole entry): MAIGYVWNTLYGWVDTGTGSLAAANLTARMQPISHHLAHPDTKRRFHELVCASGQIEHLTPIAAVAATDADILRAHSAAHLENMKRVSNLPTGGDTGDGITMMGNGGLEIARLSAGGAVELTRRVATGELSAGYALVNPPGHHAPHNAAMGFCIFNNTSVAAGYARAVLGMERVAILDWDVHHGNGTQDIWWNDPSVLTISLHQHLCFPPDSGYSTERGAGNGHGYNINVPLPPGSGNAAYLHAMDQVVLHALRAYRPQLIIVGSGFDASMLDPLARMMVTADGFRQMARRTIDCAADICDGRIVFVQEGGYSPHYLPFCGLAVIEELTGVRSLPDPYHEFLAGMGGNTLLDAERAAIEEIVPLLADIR
How it was run: (§1)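 Recombinant N-terminal His6-tagged HDAH from Bordetella strain FB188, expressed in E. coli BL21, purified on zinc-loaded His-Trap column, eluted with 500 mM imidazole, dialyzed into assay buffer (>98% pure by SDS-PAGE). Tested directly against compounds; thiols generated in situ from disulfides with TCEP.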

[2] = Growth inhibition of human WI38 cells after 96 hrs by sulphorhodamine B assay; assay type: cell-based; conditions: WI-38 cells
How it was run: (§2)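 SRB growth assay; MCF7 and WI38 seeded 4000 cells/well, A549 2000 cells/well, attached overnight, then exposed to freshly made drug solutions (0.1 to 50 μM) for 96 h. Fixed with cold 10% TCA, stained with 0.4% SRB; absorbance at 540 nm as percent of untreated control, IC50 from mean absorbance.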

MCF7 = test: Growth inhibition of human MCF7 cells after 96 hrs by sulphorhodamine B assay; assay type: functional; conditions: MCF7, 96 h; how it was run: as §2
[3] = biological target: T2, Protein deacetylase HDAC6 (Homo sapiens, UniProt Q9UBN7); test: Inhibition of human recombinant HDAC6 using Boc-lys(Ac)-AMC as substrate preincubated for 20 mins with substrate measured after 60 mins by fluorescence analysis
T2 sequence (Q9UBN7 whole entry): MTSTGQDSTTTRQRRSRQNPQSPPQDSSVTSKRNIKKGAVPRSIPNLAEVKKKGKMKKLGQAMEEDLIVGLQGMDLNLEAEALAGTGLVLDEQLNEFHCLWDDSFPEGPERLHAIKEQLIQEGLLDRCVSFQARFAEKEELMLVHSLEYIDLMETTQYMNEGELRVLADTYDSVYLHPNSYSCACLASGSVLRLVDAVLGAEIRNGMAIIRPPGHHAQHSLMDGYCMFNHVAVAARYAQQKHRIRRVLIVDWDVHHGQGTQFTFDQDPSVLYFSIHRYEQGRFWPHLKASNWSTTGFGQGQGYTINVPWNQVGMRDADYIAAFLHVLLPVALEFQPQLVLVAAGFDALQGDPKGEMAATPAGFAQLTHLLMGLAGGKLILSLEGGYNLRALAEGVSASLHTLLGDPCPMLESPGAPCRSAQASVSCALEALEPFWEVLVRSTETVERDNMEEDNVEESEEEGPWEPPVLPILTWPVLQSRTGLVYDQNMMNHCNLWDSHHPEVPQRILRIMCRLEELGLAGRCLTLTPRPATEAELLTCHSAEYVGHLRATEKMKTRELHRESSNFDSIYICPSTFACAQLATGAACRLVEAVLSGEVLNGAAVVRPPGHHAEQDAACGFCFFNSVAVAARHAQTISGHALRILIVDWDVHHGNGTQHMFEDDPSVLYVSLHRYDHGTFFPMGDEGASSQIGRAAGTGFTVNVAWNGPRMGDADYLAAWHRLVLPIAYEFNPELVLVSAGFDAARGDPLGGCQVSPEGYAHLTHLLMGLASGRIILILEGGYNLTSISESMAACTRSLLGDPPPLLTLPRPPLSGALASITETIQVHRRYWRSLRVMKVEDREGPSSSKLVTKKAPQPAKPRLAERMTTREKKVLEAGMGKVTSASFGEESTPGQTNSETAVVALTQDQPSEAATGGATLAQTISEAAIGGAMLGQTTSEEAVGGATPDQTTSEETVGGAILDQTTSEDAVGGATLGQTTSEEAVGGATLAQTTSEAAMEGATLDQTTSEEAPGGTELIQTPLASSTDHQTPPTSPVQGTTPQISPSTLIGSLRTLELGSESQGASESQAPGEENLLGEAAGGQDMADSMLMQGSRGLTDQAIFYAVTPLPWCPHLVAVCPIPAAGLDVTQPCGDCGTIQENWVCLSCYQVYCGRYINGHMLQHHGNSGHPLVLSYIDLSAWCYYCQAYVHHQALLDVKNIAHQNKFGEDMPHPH

Histone deacetylase 1 = Histone deacetylase 1 (Homo sapiens, UniProt Q13547); test: Inhibition of human recombinant HDAC1 using Boc-lys(Ac)-AMC as substrate preincubated for 20 mins with substrate measured after 60 mins by fluorescence analysis
A549 = test: Growth inhibition of human A549 cells after 96 hrs by sulphorhodamine B assay; assay type: functional; conditions: A549, 96 h; how it was run: as §2
[4] = biological target: DNA (cytosine-5)-methyltransferase 1 (Homo sapiens, UniProt P26358); test: Inhibition of full length N-terminal His6-tagged human DNMT1 at 120 uM after 1 hr by fluorescence analysis
How it was run: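 Baculovirus-expressed DNMT1 (80 nM final) with SAM (10 μM final) and hemimethylated hairpin oligo (125 nM final) in MOPS buffer pH 6.5 with 1 mM DTT, 1 h room temperature. Stopped with Gla1 plus 125 μM SAH, developed 7 h; fluorescence Ex 485/Em 520 nm. Thiols made in situ by TCEP reduction; no SAM as full-inhibition control.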

[5] = biological target: T3, Histone deacetylase-like amidohydrolase (Alcaligenes sp. (strain DSM 11172) (Bordetella sp. (strain FB188)), UniProt Q70I53); test: Inhibition of Bordetella sp. (strain FB188) N-terminus His-tagged HDAH expressed in Escherichia coli BL21 (DE3); parameters: species or system Alcaligenaceae bacterium FB188; how it was run: as §1
T3 sequence (Q70I53 whole entry): T1 sequence (whole entry)

Chain of DNA (cytosine-5)-methyltransferase 1 (P26358 whole entry): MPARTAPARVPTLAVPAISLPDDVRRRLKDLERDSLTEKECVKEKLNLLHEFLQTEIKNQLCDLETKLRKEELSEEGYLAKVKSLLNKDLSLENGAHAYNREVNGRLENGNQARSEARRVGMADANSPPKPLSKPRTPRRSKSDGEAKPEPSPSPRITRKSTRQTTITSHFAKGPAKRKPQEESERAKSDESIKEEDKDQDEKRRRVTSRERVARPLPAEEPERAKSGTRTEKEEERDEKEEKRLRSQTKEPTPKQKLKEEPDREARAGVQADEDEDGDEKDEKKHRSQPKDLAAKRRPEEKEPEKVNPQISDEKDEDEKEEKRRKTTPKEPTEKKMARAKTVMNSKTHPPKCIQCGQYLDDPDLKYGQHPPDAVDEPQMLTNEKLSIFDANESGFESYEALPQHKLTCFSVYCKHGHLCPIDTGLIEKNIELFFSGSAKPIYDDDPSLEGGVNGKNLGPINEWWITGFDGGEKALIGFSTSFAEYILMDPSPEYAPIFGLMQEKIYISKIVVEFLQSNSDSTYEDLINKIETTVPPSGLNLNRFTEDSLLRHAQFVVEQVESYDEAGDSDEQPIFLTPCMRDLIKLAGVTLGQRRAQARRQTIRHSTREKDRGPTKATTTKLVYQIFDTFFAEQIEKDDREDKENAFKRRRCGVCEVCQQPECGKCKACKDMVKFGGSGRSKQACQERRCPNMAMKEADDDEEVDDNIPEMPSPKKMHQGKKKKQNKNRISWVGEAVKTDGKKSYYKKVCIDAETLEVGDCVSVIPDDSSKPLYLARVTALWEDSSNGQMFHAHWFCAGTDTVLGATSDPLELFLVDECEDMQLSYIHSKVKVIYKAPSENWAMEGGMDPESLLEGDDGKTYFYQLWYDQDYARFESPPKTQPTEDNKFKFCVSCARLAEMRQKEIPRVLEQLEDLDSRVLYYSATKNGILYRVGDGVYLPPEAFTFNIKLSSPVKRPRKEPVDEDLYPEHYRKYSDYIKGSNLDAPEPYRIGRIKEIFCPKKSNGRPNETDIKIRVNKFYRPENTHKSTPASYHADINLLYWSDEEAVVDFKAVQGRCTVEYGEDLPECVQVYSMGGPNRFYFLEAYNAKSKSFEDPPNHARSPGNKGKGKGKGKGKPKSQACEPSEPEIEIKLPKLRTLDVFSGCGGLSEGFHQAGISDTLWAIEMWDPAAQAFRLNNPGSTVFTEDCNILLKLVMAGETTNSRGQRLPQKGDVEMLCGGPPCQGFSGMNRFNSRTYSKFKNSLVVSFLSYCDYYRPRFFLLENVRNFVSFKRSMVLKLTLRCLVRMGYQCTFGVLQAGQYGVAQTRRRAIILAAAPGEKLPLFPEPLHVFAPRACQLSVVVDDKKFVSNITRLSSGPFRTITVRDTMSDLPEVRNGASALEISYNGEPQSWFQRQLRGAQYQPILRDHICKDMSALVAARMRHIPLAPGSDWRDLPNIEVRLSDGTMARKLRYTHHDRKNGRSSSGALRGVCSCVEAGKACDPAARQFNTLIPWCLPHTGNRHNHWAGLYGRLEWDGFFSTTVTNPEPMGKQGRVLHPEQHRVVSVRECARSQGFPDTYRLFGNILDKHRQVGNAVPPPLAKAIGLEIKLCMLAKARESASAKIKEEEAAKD
Chain of Histone deacetylase 1 (Q13547 whole entry): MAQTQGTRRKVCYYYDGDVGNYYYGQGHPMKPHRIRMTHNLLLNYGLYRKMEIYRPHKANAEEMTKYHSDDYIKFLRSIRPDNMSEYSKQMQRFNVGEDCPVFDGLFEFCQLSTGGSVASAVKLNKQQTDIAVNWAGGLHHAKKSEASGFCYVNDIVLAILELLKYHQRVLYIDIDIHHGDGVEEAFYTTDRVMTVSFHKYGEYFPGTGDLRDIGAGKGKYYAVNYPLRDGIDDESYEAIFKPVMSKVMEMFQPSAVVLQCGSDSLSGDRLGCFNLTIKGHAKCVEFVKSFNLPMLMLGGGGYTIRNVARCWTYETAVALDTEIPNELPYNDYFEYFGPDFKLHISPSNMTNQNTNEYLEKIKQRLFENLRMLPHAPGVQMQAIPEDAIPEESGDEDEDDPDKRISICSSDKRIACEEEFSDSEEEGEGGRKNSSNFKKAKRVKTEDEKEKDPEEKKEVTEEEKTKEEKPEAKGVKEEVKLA

Compound | inhibition [1] | GI50 at 96 h [2] [µM] | GI50 (MCF7) [µM] | IC50 [3] [µM] | IC50 (Histone deacetylase 1) [µM] | GI50 (A549) [µM] | inhibition [4] | IC50 [5] [µM]
O=C(Cc1ccc(O)c(Br)c1)C(=O)NCCSSCCNC(=O)C(=O)Cc1ccc(O)c(Br)c1 | inactive | 33.1 | 13.1 | 9 | 5 | 15.2 | – | –
CO/N=C(\Cc1ccc(O)c(Br)c1)C(=O)NCCS | inactive | 24.2 | 19.3 | 0.22 | 0.027 | 10.6 | inactive | –
COc1cc(C/C(=N\O)C(=O)NCCS)cc(Br)c1OC | inactive | 4.31 | 2.25 | 0.51 | 0.001 | 4.4 | inactive | –
CSCCNC(=O)/C(Cc1ccc(O)c(Br)c1)=N/O | inactive | > 50 | > 50 | > 50 | 7.7 | > 50 | – | –
O=C(NCCSSCCNC(=O)/C(Cc1ccc(F)c(Br)c1)=N/O)/C(Cc1ccc(F)c(Br)c1)=N/O | inactive | 1.8 | 1 | – | – | 2.73 | – | –
CO/N=C(\Cc1ccc(O)c(Br)c1)C(=O)NCCSC | inactive | > 50 | > 50 | > 50 | 11 | > 50 | – | –
CO/N=C(\Cc1ccc(O)c(Br)c1)C(=O)NCCSSCCNC(=O)/C(Cc1ccc(O)c(Br)c1)=N/OC | inactive | > 50 | – | 9.5 | 0.38 | 49.5 | – | –
O=C(CCCNC(=O)/C(Cc1ccc(O)c(Br)c1)=N/O)NO | Active | – | – | 1.7 | 0.31 | – | – | 5.25
COc1ccc(C/C(=N\O)C(=O)NCCS)cc1Br | inactive | 1.13 | 0.61 | 3.2 | 0.0018 | 0.16 | inactive | –
COc1cc(C/C(=N\O)C(=O)NCCSSCCNC(=O)/C(Cc2cc(Br)c(OC)c(OC)c2)=N/O)cc(Br)c1OC | inactive | 2.14 | 0.72 | – | – | 2.51 | – | –
O=C(NCCSSCCNC(=O)/C(Cc1ccccc1)=N/O)/C(Cc1ccccc1)=N/O | inactive | > 50 | 11.1 | – | – | 16.3 | – | –
O=C(Cc1ccc(O)c(Br)c1)C(=O)NCCS | inactive | 42.6 | 35.4 | 1 | 0.4 | 43 | – | –
CN(C)c1ccc(C/C(=N\O)C(=O)NCCS)cc1 | inactive | – | – | 2.3 | 0.001 | – | inactive | –
COc1ccc(C/C(=N\O)C(=O)NCCS)cc1I | inactive | – | – | 0.24 | 0.001 | – | inactive | –
O=C(O)CCP(CCC(=O)O)CCC(=O)O | – | > 50 | > 50 | > 25 | > 25 | > 50 | – | –
O=C(NCCS)/C(Cc1ccc(O)cc1)=N/O | inactive | – | – | 1.7 | 0.004 | – | inactive | –
CSCCNC(=O)/C(Cc1ccc(O)c(Br)c1)=N/N | inactive | > 50 | > 50 | > 50 | 50 | > 50 | – | –
O=C(NCCS)/C(Cc1ccc(F)c(Br)c1)=N/O | inactive | 7.72 | 2.87 | 0.64 | 0.001 | 6.24 | inactive | –
N/N=C(\Cc1ccc(O)c(Br)c1)C(=O)NCCSSCCNC(=O)/C(Cc1ccc(O)c(Br)c1)=N/N | inactive | – | 3.81 | 5 | 6.1 | 18.8 | – | –
O=C(NCCS)/C(Cc1ccccc1)=N/O | inactive | 10.9 | 9.38 | 3.3 | 0.012 | 15.2 | inactive | –
CSCCNC(=O)C(=O)Cc1ccc(O)c(Br)c1 | inactive | – | 18.3 | 30 | 7.3 | > 50 | – | –

Reference: ChEMBL document CHEMBL2046381, “Defining the mechanism of action and enzymatic selectivity of psammaplin A against its epigenetic targets” (J Med Chem, 2012)
